Compounds with a hit are over-represented: about 3.8% of the library has one in this group of screens.
Beta apoptosis: blocks beta cell apoptosis. INS-1E cytokine-induced death, ATP luminescence, 48 h; percent of positive-control rescue, neutral wells zero. protection from apoptosis, % (concentration not given with the values). hit rate 0.8% among 300,000. AID 435005;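 active = Every replicate reaches about 75%, or at least half do and their mean reaches it too, limit read from the data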;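 note: 0% = cytokine-treated negative control wells and 100% = positive control rescue; higher means more ATP so stronger rescue from cytokine killing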
TMEM16A act: mouse TMEM16A channel activation, primary screen | HEK293 TMEM16A/YFP-H148Q/I152L, iodide quench fluorescence; stronger effect = lower value | B-score at 10 µM | hit rate 0.3% among 340,000 | AID 623877;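 active = fluorescence-ratio B-score plate-corrected deviation score at least 3 library SD below zero, with starting fluorescence score within 5 deviations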;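 note: channel opened by trigger with iodide after compound preincubation; score built on the fluorescence ratio of max minus min over baseline; more negative score means more quench and so TMEM16A activation or potentiation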
MC4R barr agon: activates human MC4R beta-arrestin recruitment; activation, % at 8.9 µM; hit rate 0.98% among 360,000; P32245; U2OS MC4R beta-arrestin complementation, luminescence; percent of melanotan II response, DMSO zero;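 active = activation above a per-plate cutoff, the mean activation of sample wells on that plate plus 3 SD, cut at about 8% in these data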
Target sequence (P32245 whole entry, looked up): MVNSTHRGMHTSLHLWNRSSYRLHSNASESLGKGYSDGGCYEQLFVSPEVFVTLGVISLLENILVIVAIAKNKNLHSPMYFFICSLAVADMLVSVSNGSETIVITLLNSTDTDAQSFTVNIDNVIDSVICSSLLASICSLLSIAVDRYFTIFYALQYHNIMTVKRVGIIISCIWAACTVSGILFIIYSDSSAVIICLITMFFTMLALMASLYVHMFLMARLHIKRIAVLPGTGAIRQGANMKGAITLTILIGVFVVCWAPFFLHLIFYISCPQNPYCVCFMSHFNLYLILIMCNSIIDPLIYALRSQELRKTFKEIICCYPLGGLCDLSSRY
CSC inhib: cancer stem cell inhibition. cancer stem cell-like cells viability, luminescence. inhibition, % at 7.5 µM. hit rate 1.1% among 300,000. AID 2717; in the data active = inhibition above about 75%; tested in HMLE shEcad cells
MC4R antag cAMP: human MC4R antagonism in cAMP assay; hit rate 0.48% among 360,000; inhibition, % at 6.5 µM; P32245; MC4R-expressing cells, MTII-stimulated cAMP, LANCE TR-FRET; AID 540295;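 active = inhibition above its plate's cutoff, the mean of tested wells on that plate plus 3 SD, cut at about 29% in these data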;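 note: 0% = Melanotan II alone and 100% = Melanotan II plus saturating MCL0020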
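Assay system: U2OS-MC4R stable cell line; Also added: Melanotan II; Technique: Eu-cAMP/anti-cAMP TR-FRET, emission 671 nm; Times: 30-min compound, 1-h challenge, 1-h detection, room temperature.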
ANO1 block: mouse TMEM16A channel inhibition, primary screen; Q8BHY3; HEK293 TMEM16A/YFP iodide influx fluorescence, ionomycin; normalized B-score (activity score, 25-100; higher = stronger inhibition) at 10 µM; hit rate 1.2% among 310,000; AID 588511;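 active = ratio plate-corrected score three or more library SD toward inhibition, starting fluorescence score within five deviations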;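 note: score derived from kinetic fluorescence span divided by baseline fluorescence per well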
U2OS cAMP counter: nonselective cAMP signaling inhibitor, MC4R antagonist counter-screen. parental U2OS, forskolin cAMP, LANCE TR-FRET. AID 602193. inhibition, % at 6.5 µM. shares compounds with MC4R antag cAMP. hit rate 26% among 1,600;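 active = mean inhibition over triplicates above the low-control well mean plus 3 SD, set per campaign, cut at about 13% in these data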;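 note: signal is single emission at 671 nm which falls as cellular cAMP rises; 0% = forskolin-stimulated wells and 100% = buffer without forskolin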
MC4R antag conf: human MC4R cAMP antagonism confirmation; shares compounds with MC4R antag cAMP; MC4R-expressing cells, MTII-stimulated cAMP, TR-FRET; inhibition, % at 6.5 µM; hit rate 27% among 1,600; AID 602195; in the data active = inhibition above about 29%;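 note: 0% = agonist stimulated wells alone and 100% = agonist stimulated wells plus saturating reference antagonist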
Active calls of the source: *; i = inactive; . = not tested or not shown.

SMILES	Beta apoptosis	TMEM16A act	MC4R barr agon	CSC inhib	MC4R antag cAMP	ANO1 block	U2OS cAMP counter	MC4R antag conf
CCCOc1ccc(/C=N/Nc2ccccc2[N+](=O)[O-])c(O)c1	0	i	-2	.	12	i	.	.
COc1cccc(-c2nc(-c3ccc(C(=O)O)cc3)no2)c1	-2	i	-1	5	2	i	.	.
CN(c1cccc(NC(=O)c2ccc(N(C)S(=O)(=O)c3ccccc3)cc2)c1)S(C)(=O)=O	2	i	0	2	42*	100*	6	0
O=C(Nc1ccc(F)cc1)c1nn(-c2ccccc2)c(=O)cc1Cl	.	i	-1	.	31*	.	30*	38*
Fc1cccc(/C=N/NC(=S)Nc2ccccc2Cl)c1	.	i	2	1	-8	i	.	.
CC1C/C(=C/c2ccncc2)C(=O)/C(=C/c2ccncc2)C1 (stereo unspecified)	112*	i	-1	77*	31*	i	29*	30*
O=C(NCc1ccccc1)C1=C[C@H](c2csc3ccccc23)C[C@H](OCc2ccc(CO)cc2)O1	24	i	-2	14	22	i	.	.
CS(=O)(=O)N1CCN(c2ccccc2NC(=S)NC(=O)c2cccs2)CC1	4	i	-1	11	30*	i	1	6
COc1ccc(OC)c(NC(=O)C2(C)CCN2CCOc2ccccc2)c1 (stereo unspecified)	.	.	0	.	22	.	.	.
CC(NC(=O)c1ccc(C(C)(C)C)cc1)C(c1cccs1)N1CCOCC1 (stereo unspecified)	-5	i	-2	-12	4	i	.	.
CCO[C@H]1OC(C(N)=O)=C[C@@H](C2CC2)[C@@H]1CCCO	-3	.	.	-4	.	i	.	.
COc1cccc(N2CCN(c3ncnc4c3[nH]c3ccc(F)cc34)CC2C)c1 (stereo unspecified)	110*	i	22*	-9	40*	100*	26*	51*
CCC(=O)OCC(=O)N=c1sccn1Cc1ccccc1Cl	1	i	-1	-13	13	i	.	.
CCC1=NN2C(=N)/C(=C\c3cccn3-c3ccc(C)cc3C)C(=O)N=C2S1	4	i	1	50	44*	i	1	9
COc1ccc(CN2C(=O)c3ccccc3C2=O)cc1C(=O)O	-2	i	1	-9	30*	i	3	-3
Cc1ccc(Sc2ccc(S(=O)(=O)Nc3ccc(CC(=O)O)cc3)cc2)cc1C	5	i	-3	.	13	.	.	.
COC(=O)COc1ccc(S(=O)(=O)N2CCN(c3ccccc3F)CC2)cc1	-6	i	-1	0	42*	i	14*	33*
O=C(NCc1ccccc1)C1Cc2c(-c3ccc4c(c3)OCO4)ccnc2O1 (stereo unspecified)	.	.	-2	.	-15	.	.	.
Cc1nn(-c2ccccc2)c(N2CCCC2)c1/C=N/NC(=O)c1cc2ccccc2cc1O	4	i	-2	44	6	i	.	.
CCOC(=O)c1c(NC(=O)COC(=O)CNC(=O)c2ccc(Cl)cc2Cl)sc(C(=O)N(C)C)c1C	.	i	-1	-14	31*	i	6	8
COC(=O)N(C)c1nc2ccccc2s1	2	i	-1	7	-1	i	.	.
CCCC(=O)N1CCC1(C)C(=O)NS(=O)(=O)c1ccc(OC)cc1 (stereo unspecified)	.	.	0	.	-2	.	.	.
Cc1cc(C)cc(OC(=O)CS(=O)c2ccc(C(F)(F)F)cc2[N+](=O)[O-])c1 (stereo unspecified)	-26	i	3	39	22	i	.	.
FC(F)(F)c1cccc(Nc2cc(-c3ccccc3)nc3ncnn23)c1	3	i	-2	15	7	i	.	.
Cc1nn(-c2ccccc2)c2nc(C(F)(F)F)[nH]c(=O)c12	-2	i	-1	-3	16	i	.	.
SMILES	Beta apoptosis	TMEM16A act	MC4R barr agon	CSC inhib	MC4R antag cAMP	ANO1 block	U2OS cAMP counter	MC4R antag conf
Cc1ccccc1N1CCN(C2CCCN(C(=O)CN3CCCC3=O)C2)CC1 (stereo unspecified)	.	i	0	-3	31*	i	-2	-4
Cc1cc(Sc2nc(N)ncc2[N+](=O)[O-])ncn1	-13	i	-2	15	40*	i	20*	35*
COc1ccc(-n2c(CN3CCC(C)CC3)nc3ccc([N+](=O)[O-])cc3c2=O)c(OC)c1	-1	i	0	-7	34*	i	0	-9
CCOCC(=O)Nc1ccccc1C(=O)O	-2	i	-1	-19	30*	i	1	-14
COc1ccc(N2CCN(CCC(=O)c3ccc4ccccc4c3)CC2)cc1	-3	i	-1	4	29*	i	7	3
CCOC(=O)C1=CC[C@H]2c3c(c4ccccc4n3C)C(=O)C1N2C	4	i	-1	-5	3	.	.	.
COc1ccc(C(CNC(=O)c2cc(F)c(F)c(F)c2F)N2CCOCC2)cc1 (stereo unspecified)	2	i	-2	1	31*	i	19*	36*
O=S(=O)(/C(=C\c1ccc(C(F)(F)F)cc1)c1nc2ccccc2[nH]1)c1ccccc1	.	i	-1	.	33*	.	12	35*
CC1CCCN(c2nc(-c3cccnc3)nc3scc(-c4ccccc4)c23)C1 (stereo unspecified)	56	i	0	-3	37*	i	0	21
CCc1nc2ccc(C(=O)NCc3ccc4c(c3)OCO4)cn2c1N(CC)CCN(C)C	.	.	-1	.	21	.	.	.
COc1cc(N=Nc2ccc(Br)cc2)cc(C=O)c1O	.	.	-2	.	34*	.	-5	-5
CCCCNC(=O)CN1C(=O)CSc2ccc(S(=O)(=O)N3CCOCC3)cc21	.	.	0	.	55*	.	-2	-15
CCC(OC(=O)CNS(=O)(=O)c1ccccc1)C(=O)c1ccccc1 (stereo unspecified)	-9	i	0	3	37*	i	17*	31*
CN(C)CCCN1C(=O)C(O)=C(C(=O)c2cc3ccccc3o2)C1c1ccccn1 (stereo unspecified)	.	i	-1	.	33*	.	9	26
CCc1ccc(C(=O)NNc2ccccc2F)cc1	-1	i	1	37	10	i	.	.
COc1cc(S(=O)(=O)n2ccc(C)n2)c(OC)cc1Cl	-4	i	2	2	2	i	.	.

Screens as filed in PubChem.
